Measurements published in the RNAGym collection of RNA variant scans (doi:10.1126/science.aae0568).
Fewer inactive variants are shown than the library holds.

B1: tRNA (parent)
chain: GUUCCGUUGGCGUAAUGGUAACGCGUCUCCCUCCUAAGGAGAAGACUGCGGGUUCGAGUCCCGUACGGAACG

Variants of: B1
Assay: yeast fitness relative to wild type (ratio to wild type); higher = fitter; tRNA-Arg(CCU), competitive growth, 37 C, YPD
Method in brief: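 The tRNA-Arg(CCU) gene variants were made by chemical synthesis with a 3% per-site mutation rate at 69 sites and inserted at the native genomic locus of Saccharomyces cerevisiae. After pooling, the strains were competed in YPD at 37°C for 24 hours in six parallel replicates. Gene amplicons from the start population and each end population were read by 100-nucleotide paired-end sequencing, and Darwinian fitness relative to wild type was taken from genotype frequency changes. Genotypes needed ≥ 100 starting reads, and estimates < 0.5 were set to 0.5.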

Question: Which yeast fitness does the source give for GUUCCGUUGGCGUAAUGGUAACGCGUCUCACUCCUAAGGAGAAGAGUGCGGGUUCAAGUCCCGUACGGAACG [C30A C46G G56A] here?
Answer: 0.74

Question: For GUUCCGUUGGCGUAAUGGUAACGCGUCUCACUCCUAAGGAGAAGACUGCGGGUUCGAGUCGCGUACGGAACG [C30A C61G], which yeast fitness is on record?
Answer: 0.651

Question: For GUUCCGUUGGCGUAAUGGUAACGCGUCUCACUCCUAAGGAGAAGACUGCGGGUUCGAGUCACGUACGGAACG [C30A C61A], which yeast fitness is on record?
Answer: 0.721

Question: Which yeast fitness does the source give for GUUCCGUUGGCGUAAUGGUAACGCGUCUCACUCCUAAGGAGAAGACUGUGGGUUCGAGUCCCGUACGGUACG [C30A C49U A69U] here?
Answer: 0.682

Question: For GUUCCGUUGGCGUAAUGGUAACGCGUCUCACUCCUAAGGAGAAGACUGCGGCUUCGAGUCCCGUACGGCACG [C30A G52C A69C], which yeast fitness is on record?
Answer: ≤ 0.5

Question: Which yeast fitness does the source give for GUUCCGUUGGCGUAAUGGUAACGCGUCUCACUCAUAAGGAGAAGACUGCGGGUUCGAGUCCCGUACGGAACG [C30A C34A] here?
Answer: 0.76

Question: Which yeast fitness does the source give for GUUCCGUUGGCGUAAUGGUAACGCGUCUCACUCUUAAGGAGAAGACUGCGGGUUCGAGUCCCGUACGGAACG [C30A C34U] here?
Answer: 0.752

Question: With GUUCCGUUGGCGUAAUGGUAACGCGUCUCAUUCCUAAGGAGAAGCCUGCGGGUUGGAGUACCGUACGGAACG [C30A C31U A45C C55G C60A] as the variant, how does the yeast fitness read?
Answer: ≤ 0.5

Question: Which yeast fitness does the source give for GUUCCGUUGGCGUAAUGGUAACGCGUCUCACUCCUAAGGAGAAGACUGCGGGUUUGAGUCCCGUACGGACCG [C30A C55U A70C] here?
Answer: 0.545

Question: Which yeast fitness does the source give for GUUCCGUUGGCGUAAUGGUAACGCGUCUCACACCUAAGGAGAAGACUGCGGGUUCGCGUCCCGUACGGAACG [C30A U32A A57C] here?
Answer: ≤ 0.5

Question: With GUUCCGUUGGCGUAAUGGUAACGCGUCUCACUCCUAAGGAGAAGAGUGCGAGUUCGAGUCCCGUACGGAACG [C30A C46G G51A] as the variant, how does the yeast fitness read?
Answer: 0.593

Question: With GUUCCGUUGGCGUAAUGGUAACGCGUCUCACUCCUAAGGACAAGGCUGCGGGUUCGAGUCCCGUACCGAACG [C30A G41C A45G G67C] as the variant, how does the yeast fitness read?
Answer: ≤ 0.5

Question: Which yeast fitness does the source give for GUUCCGUUGGCGUAAUGGUAACGCGUCUCACUCCUAAAGAGAAAACUGCGGGUUCGAGUCCCGUACGGAACG [C30A G38A G44A] here?
Answer: ≤ 0.5

Question: For GUUCCGUUGGCGUAAUGGUAACGCGUCUCACUCCUAAGGAGAAGACUGCGGAUUCGUGUCCCGUACGGAACG [C30A G52A A57U], which yeast fitness is on record?
Answer: ≤ 0.5

Question: For GUUCCGUUGGCGUAAUGGUAACGCGUCUCACUCCUAAGGAGAAGACUGCGGGUUCGAGUCCCGUACAGAACG [C30A G67A], which yeast fitness is on record?
Answer: 0.822

Question: With GUUCCGUUGGCGUAAUGGUAACGCGUCUCACUCCUAAGGAGAAGACUGCGGGUUCUAGUCCCGUGUGGAACG [C30A G56U A65G C66U] as the variant, how does the yeast fitness read?
Answer: ≤ 0.5

Question: For GUUCCGUUGGCGUAAUGGUAACGCGUCUCAUUCCUGAGGAGAAGACUGCAGGUUCGAGUCCCGUAUGGAACG [C30A C31U A36G G50A C66U], which yeast fitness is on record?
Answer: ≤ 0.5

Question: With GUUCCGUUGGCGUAAUGGUAACGCGUCUCACUCCUAAGGAGAAGACUGCGGGUUCGAGUCACGUGGGGAGCG [C30A C61A A65G C66G A70G] as the variant, how does the yeast fitness read?
Answer: ≤ 0.5

Question: With GUUCCGUUGGCGUAAUGGUAACGCGUCUCACUCGUAAGGAGAAGACUGCGGGUUCGAGUACCGAACGGAACG [C30A C34G C60A U64A] as the variant, how does the yeast fitness read?
Answer: 0.541

Question: Which yeast fitness does the source give for GUUCCGUUGGCGUAAUGGUAACGCGUCUCACUCAUAAGGAGAAGACUGUGGGUUCGAGUCCCGUACGGAACG [C30A C34A C49U] here?
Answer: ≤ 0.5

Question: Which yeast fitness does the source give for GUUCCGUUGGCGUAAUGGUAACGCGUCUCACUCCUAAGCAGAAGACUGCGGGUUCGGGUCCCGUACGGAACG [C30A G39C A57G] here?
Answer: ≤ 0.5

Question: Which yeast fitness does the source give for GUUCCGUUGGCGUAAUGGUAACGCGUCUCACUCCUAAGGAGAAGACUGCGGGUUCGAGUCCCGUACGCAACG [C30A G68C] here?
Answer: 0.823

Question: For GUUCCGUUGGCGUAAUGGUAACGCGUCUCACUCCUAAGGAGAAGACUGCGGGUUCGAGUCCCGUACGAAACG [C30A G68A], which yeast fitness is on record?
Answer: 0.862

Question: With GUUCCGUUGGCGUAAUGGUAACGCGUCUCACUCCUAAGGAGAAGACUGCGAGUUCGAGUCCCGUACUGAACG [C30A G51A G67U] as the variant, how does the yeast fitness read?
Answer: ≤ 0.5

Question: Which yeast fitness does the source give for GUUCCGUUGGCGUAAUGGUAACGCGUCUCACUCCUAAGGAACAGACUGCCGGUUCGAGUCCCGUACGGAGCG [C30A G41A A42C G50C A70G] here?
Answer: ≤ 0.5

Question: For GUUCCGUUGGCGUAAUGGUAACGCGUCUCACUCAUAAGGAGACGACUGCGGGUUCGAGUCCUGUACGGAACG [C30A C34A A43C C62U], which yeast fitness is on record?
Answer: ≤ 0.5

Question: With GUUCCGUUGGCGUAAUGGUAACGCGUCUCACUCCUAAGGAGAAGAUUGCGGGUUCGAGUCCCGUACGGAACG [C30A C46U] as the variant, how does the yeast fitness read?
Answer: 0.939

Question: With GUUCCGUUGGCGUAAUGGUAACGCGUCUCACUCCUAAGGAGAAGACUGCGGGUUCGAGUCUAGUACGGAGCG [C30A C61U C62A A70G] as the variant, how does the yeast fitness read?
Answer: ≤ 0.5

Question: With GUUCCGUUGGCGUAAUGGUAACGCGUCUCACUCCUAAGGAGAAGACUGGGGGUUCGAGUCCCGUACGGAACG [C30A C49G] as the variant, how does the yeast fitness read?
Answer: 0.798

Question: For GUUCCGUUGGCGUAAUGGUAACGCGUCUCACUCCUAAGGAGAAGACUGUGGGUUCGAGUCCCGUACGGAACG [C30A C49U], which yeast fitness is on record?
Answer: 0.898

Question: With GUUCCGUUGGCGUAAUGGUAACGCGUCUCAUUUCUACGGAGAAGACUGCGGGUUCGAGUCCCGUACGGAACG [C30A C31U C33U A37C] as the variant, how does the yeast fitness read?
Answer: ≤ 0.5

Question: With GUUCCGUUGGCGUAAUGGUAACGCGUCUCACUCCUAAGGAGAAGACUGCGGGUUCGAGUCCUGUACGGAUCG [C30A C62U A70U] as the variant, how does the yeast fitness read?
Answer: 0.709

Question: With GUUCCGUUGGCGUAAUGGUAACGCGUCUCACUCCUAAAGAGAAGACUGCGGGUUCGAGUCCCGUACGGAACG [C30A G38A] as the variant, how does the yeast fitness read?
Answer: 0.783

Question: Which yeast fitness does the source give for GUUCCGUUGGCGUAAUGGUAACGCGUCUCACUCCUAAGGAGAAGACUGCGGGUUCGAGUCCAGUACGGAACG [C30A C62A] here?
Answer: 0.589

Question: With GUUCCGUUGGCGUAAUGGUAACGCGUCUCACUCCUAAGGAGAAGACUGCGGGUUCGAGUCCAGUACGGAGCG [C30A C62A A70G] as the variant, how does the yeast fitness read?
Answer: 0.547

Question: With GUUCCGUUGGCGUAAUGGUAACGCGUCUCACUCCUAAGGAGAAGACUACGGGUUCGAGUCCCGUACGGAACG [C30A G48A] as the variant, how does the yeast fitness read?
Answer: 1.06

Question: Which yeast fitness does the source give for GUUCCGUUGGCGUAAUGGUAACGCGUCUCACUCCUAAGGAGAAGACUGAGGGUUCGAGUCUCGUACGGAACG [C30A C49A C61U] here?
Answer: ≤ 0.5

Question: Which yeast fitness does the source give for GUUCCGUUGGCGUAAUGGUAACGCGUCUCACUUCUAAGGAGAAGACUGCGGGUUCGAGUCCCGUACGGAACG [C30A C33U] here?
Answer: 0.738
